FN deposit inh = fibronectin deposition inhibition; AH1F fibroblasts, Alexa488-fibronectin deposition fluorescence, overnight; inhibition, % at 12.6 µM; 350,000 tested, 0.086% active;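 active = mean inhibition across replicates of 30% or more, regardless of how many single replicates reach that level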
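Assay system: AH1F fibroblast monolayer, labelled fibronectin deposition. Amount: 10000 cells per well. Also added: labelled fibronectin 24 nM. Compound: single-point pinned compound. Incubation: cell attachment 1 h, compound and FN exposure overnight. Detection: fluorescence after three HBSS washes, excitation 485 nm, emission 525 nm. Read-out: inhibition of fibronectin deposition signal.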
Glyco luc inh = blocks N-linked glycosylation in D54 reporter cells. D54 ERlucT glycosylation luciferase reporter, 24 h; percent of 100 nM tunicamycin response. reporter increase, % at 12.5 µM. 360,000 tested, 0.23% active. AID 588692;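 active = mean luciferase reporter signal, scaled so untreated is 0 and the glycosylation-blocking control 100, at or above a set limit in every replicate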;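 also: luciferase carries N-glycosylation sites so blocking glycosylation raises the light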
RAD54 inh = RAD54 (human) branch migration inhibition. AID 602329. inhibition, % at 10.4 µM. RAD54 Holliday junction branch migration, FAM/BHQ fluorescence. 360,000 tested, 0.14% active;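 active = mean normalized replicate activity at least 40 and at least half of replicates scoring 40 or more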;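 also: inhibitors cause a drop in the FAM fluorescence signal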
AF4-AF9 inh = blocks AF4 peptide binding to human AF9 | P42568 | AlphaScreen, biotin-AF4 peptide binding to FLAG-AF9 | inhibition, % at 10 µM | 350,000 tested, 0.47% active | AID 651704;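 active = every replicate reaching a set inhibition limit, whatever the replicate mean, cut at about 25% in these data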
Target sequence (P42568 whole entry, looked up): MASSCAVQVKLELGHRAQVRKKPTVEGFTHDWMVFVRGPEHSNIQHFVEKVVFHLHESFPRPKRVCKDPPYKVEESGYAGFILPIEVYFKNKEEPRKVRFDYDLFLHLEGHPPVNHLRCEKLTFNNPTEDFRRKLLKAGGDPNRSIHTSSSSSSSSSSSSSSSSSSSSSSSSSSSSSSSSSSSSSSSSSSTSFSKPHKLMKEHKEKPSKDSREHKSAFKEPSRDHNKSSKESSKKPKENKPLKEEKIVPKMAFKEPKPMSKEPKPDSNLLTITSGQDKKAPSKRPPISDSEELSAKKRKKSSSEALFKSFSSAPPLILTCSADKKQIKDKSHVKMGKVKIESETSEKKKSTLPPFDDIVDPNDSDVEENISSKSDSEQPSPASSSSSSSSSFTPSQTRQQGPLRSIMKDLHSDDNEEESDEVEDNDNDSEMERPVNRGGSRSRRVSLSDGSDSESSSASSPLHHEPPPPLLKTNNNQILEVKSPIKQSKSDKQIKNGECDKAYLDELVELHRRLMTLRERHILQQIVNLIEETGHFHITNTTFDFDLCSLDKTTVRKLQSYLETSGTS
RAD52 inh = RAD52 (human) annealing inhibition. inhibition, % at 18.7 µM. AID 651710. P43351. recombinant RAD52 DNA annealing, FRET fluorescence. 360,000 tested, 0.46% active;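 active = every replicate showing at least 50% inhibition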
Numbers stand for hits; ! = a repeat was not active. This is a sample that favours compounds with a hit; in the whole collection about 0.92% have one here.

How did CCc1ccccc1NC(=O)Cn1nnc(C(=O)NCc2cccs2)c1N do in these assays?
FN deposit inh: inactive; Glyco luc inh: inconclusive

What do the screens show for `COc1ccc(-c2ccc(C3[C@@H]4CN(C(=O)Nc5cccc(F)c5)C[C@H]3N4)cc2)cc1` (some centres undefined)?
FN deposit inh: inactive; AF4-AF9 inh: inactive; RAD52 inh: 84

Results for O=S(=O)(c1ccc(F)cc1)N1CCCCN2[C@@H](CO)[C@@H](c3ccc(-c4ccccc4F)cc3)[C@@H]2C1 ?
RAD54 inh: inactive; AF4-AF9 inh: inactive; RAD52 inh: 60

Results for CCOC(=O)C1=C(c2ccccc2)NC(=O)NC1c1ccc(O)c(OCC)c1 (centres undefined) ?
FN deposit inh: inactive; Glyco luc inh: inactive; RAD54 inh: inactive; AF4-AF9 inh: inactive; RAD52 inh: inactive

How did Cc1cc(Cl)ccc1OCCCC(N)=O do in these assays?
FN deposit inh: inactive; Glyco luc inh: inactive; RAD54 inh: inactive

What do the screens show for `COc1cccc(S(=O)(=O)N2CC[C@@H]3[C@H]2c2cc(C#Cc4cccnc4)ccc2N(C)[C@H]3CO)c1`?
FN deposit inh: inactive; RAD54 inh: inactive; RAD52 inh: inactive

Results for Cc1cc(-n2c(SCC(=O)NCCC3=CCCCC3)nc3n[nH]c(C)c3c2=N)ccc1Cl ?
FN deposit inh: inactive; Glyco luc inh: 59; RAD54 inh: inactive; AF4-AF9 inh: inactive; RAD52 inh: inactive

Results for Cn1c(=O)cc(SCC(=O)NCCCN2CCOCC2)c2ccccc21 ?
RAD54 inh: inactive

Results for CCCN(CC1CC1)c1cc2c(c3c1ccn3C)C1CCC2C1 (centres undefined) ?
FN deposit inh: inactive; Glyco luc inh: inactive; RAD54 inh: inactive; AF4-AF9 inh: 48.0; RAD52 inh: inactive

What do the screens show for `CCc1cccc(NC(=O)c2cc(S(=O)(=O)N(C)C)ccc2N2CCCC2)c1`?
FN deposit inh: inactive; Glyco luc inh: 38.6; RAD54 inh: inactive; AF4-AF9 inh: inactive; RAD52 inh: inactive

How did N=c1c(C(=O)NCCc2ccccc2)cc2c(=O)n3ccccc3nc2n1CCCN1CCOCC1 do in these assays?
FN deposit inh: inactive; Glyco luc inh: inactive; RAD54 inh: inactive; AF4-AF9 inh: inactive; RAD52 inh: inactive

Results for COc1ccc(NC(=O)N(C)C[C@H]2Oc3c(NS(=O)(=O)c4ccc(OC)cc4)cccc3C(=O)N([C@@H](C)CO)C[C@H]2C)cc1 ?
RAD54 inh: inactive; AF4-AF9 inh: inactive; RAD52 inh: inactive

How did O=S(=O)(c1ccccc1)N1CCCCN2[C@H](CO)[C@H](c3ccc(-c4ccccc4F)cc3)[C@H]2C1 do in these assays?
FN deposit inh: inactive; RAD54 inh: inactive; AF4-AF9 inh: inactive; RAD52 inh: 52

Results for C[C@@H]1CN([C@H](C)CO)C(=O)c2cc(NS(=O)(=O)c3cccs3)ccc2O[C@@H](C)CCCCO[C@H]1CN(C)Cc1ccccc1 ?
FN deposit inh: inactive; RAD54 inh: inactive; AF4-AF9 inh: inactive; RAD52 inh: inactive

What do the screens show for `N#Cc1nc(COc2ccccc2)oc1N1CCCCCC1`?
FN deposit inh: inactive; Glyco luc inh: inactive; RAD54 inh: inactive; AF4-AF9 inh: 26.9; RAD52 inh: inactive

What do the screens show for `O=C(NC[C@@H]1CC[C@@H]2[C@@H](CN2C(=O)NC2CCCC2)O1)c1ccc2c(c1)OCO2`?
AF4-AF9 inh: inactive; RAD52 inh: 112

What do the screens show for `COc1ccc2c3c(n(C)c2c1)[C@H](CO)N(C(=O)CN1CCOCC1)CC31CCN(C)CC1`?
AF4-AF9 inh: inactive

Results for C[C@@H]1CN([C@H](C)CO)S(=O)(=O)c2ccc(C#Cc3ccccc3)cc2O[C@@H]1CN(C)C(=O)CN(C)C ?
FN deposit inh: inactive; Glyco luc inh: inactive; RAD54 inh: inactive; AF4-AF9 inh: inactive; RAD52 inh: 68

What do the screens show for `CC(=O)N1N=C(c2ccc(C)cc2)OC1c1ccc(Br)cc1` (centres undefined)?
FN deposit inh: inactive; Glyco luc inh: inactive; AF4-AF9 inh: inactive; RAD52 inh: inactive

Results for CC=Cc1ccc2n(c1=O)C[C@@H]1[C@@H](CO)[C@H](C(=O)N3CCCCC3)N(Cc3ccccc3OC)[C@H]21 (mixture of isomers) ?
RAD54 inh: inactive; AF4-AF9 inh: inactive; RAD52 inh: inactive

Results for C[C@@H]1CN([C@@H](C)CO)S(=O)(=O)c2ccc(-c3ccc(C(=O)N(C)C)cc3)cc2O[C@@H]1CN(C)C(=O)C1CCCCC1 ?
RAD54 inh: inactive; AF4-AF9 inh: 30; RAD52 inh: inactive

How did C[C@H](NC(=O)N(C)C[C@@H]1OCc2ccccc2-c2c(n(C)c3ccccc23)C(=O)N([C@@H](C)CO)C[C@H]1C)c1ccccc1 do in these assays?
FN deposit inh: inactive; RAD54 inh: inactive; AF4-AF9 inh: inactive; RAD52 inh: inactive

Results for CN1CCN(C(=S)c2cn(Cc3cccc(F)c3)c3ccccc23)CC1 ?
FN deposit inh: inactive; Glyco luc inh: inactive; AF4-AF9 inh: inactive; RAD52 inh: inactive

Results for COc1cc(Nc2c3c(nc4ccccc24)CCC3)cc(OC)c1OC ?
FN deposit inh: inactive; Glyco luc inh: 48.6; RAD54 inh: inactive; AF4-AF9 inh: inactive; RAD52 inh: inactive

What do the screens show for `O=C(Cc1ccncc1)Nc1ccc2c(c1)[C@H]1C[C@@H](CC(=O)N3CCCCC3)O[C@H](CO)[C@H]1O2`?
FN deposit inh: inactive

How did COCC(=O)N1CC2(C1)CN(Cc1cccc(OC)c1)[C@H](CO)c1[nH]c3cc(OC)ccc3c12 do in these assays?
AF4-AF9 inh: inactive

How did CCOc1ccc2nc(NCCNC(=O)Nc3cccc(C)c3)c(C#N)cc2c1 do in these assays?
FN deposit inh: inactive; Glyco luc inh: 42; RAD54 inh: inactive

What do the screens show for `OC[C@@H]1[C@@H](c2ccc(C#Cc3ccccc3F)cc2)[C@H]2CN(CC3CCOCC3)CCCCN12`?
FN deposit inh: inactive; RAD54 inh: inactive; AF4-AF9 inh: inactive; RAD52 inh: 53.1

What do the screens show for `COc1ccc(C2c3[nH]c4ccccc4c3CCN2Cc2cccn2-c2ncccn2)cc1C` (centres undefined)?
FN deposit inh: inactive; Glyco luc inh: inactive; RAD54 inh: inactive; AF4-AF9 inh: 31; RAD52 inh: inactive

Results for CC1COCC(C)N1C1=C(Cl)C(=O)c2ccccc2C1=O (centres undefined) ?
FN deposit inh: inactive; Glyco luc inh: 34; RAD54 inh: inactive; AF4-AF9 inh: 27; RAD52 inh: inactive

Results for COc1ccc(NC(=O)N2C[C@@H]3N[C@H](C2)C3c2ccc(-c3cccc(OC)c3)cc2)cc1 (some centres undefined) ?
FN deposit inh: inactive; AF4-AF9 inh: inactive; RAD52 inh: 54!

What do the screens show for `COc1ccccc1NC(=O)Cn1nnc(C(=O)NCc2cccs2)c1N`?
FN deposit inh: inactive; Glyco luc inh: 28; RAD54 inh: inactive; AF4-AF9 inh: inactive; RAD52 inh: inactive

How did O=C(C[n+]1ccc(CCSc2ccc(F)cc2)cc1)c1ccccc1 do in these assays?
Glyco luc inh: inactive; RAD54 inh: 87

Results for C[C@@H]1CCCCO[C@H](CN(C)C(=O)C2CCCCC2)[C@@H](C)CN([C@@H](C)CO)C(=O)c2cc(NC(=O)Cc3ccccc3)ccc2O1 ?
RAD54 inh: inactive; AF4-AF9 inh: inactive; RAD52 inh: inactive

Results for COc1cccc(-c2ccc3c(c2)[C@@H]2[C@@H](CCN2C(=O)C2CCC2)[C@H](CO)N3)c1 ?
FN deposit inh: inactive; RAD54 inh: inactive

What do the screens show for `C[C@@H]1CN([C@H](C)CO)C(=O)Cc2cc(NC(=O)c3ccncc3)ccc2O[C@H]1CN(C)S(C)(=O)=O`?
RAD54 inh: inactive; AF4-AF9 inh: inactive; RAD52 inh: inactive
